# Results taken from ChEMBL document CHEMBL4364253, “Application of Dually Activated Michael Acceptor to the Rational Design of Reversible Covalent Inhibitor for Enterovirus 71 3C Protease” (J Med Chem, 2019).
# Active and inactive are the calls of the source.
# Tests used:
# Enterovirus A71 [1] = assay: Antiviral activity against pseudotyped FY Enterovirus A71 harboring luciferase reporter gene infected in HEK-293T cells in presence of ethanolamine by Bright-Glo Luciferase Assay; format: functional, organism-based
# Enterovirus A71 [2] = assay: Inhibition of Enterovirus 71 3C protease in presence of glutathione
# Enterovirus A71 [3] = assay: Inhibition of Enterovirus 71 3C protease in presence of lysine
# Enterovirus A71 [4] = assay: Reversible inhibition of Enterovirus 71 3C protease assessed as recovery of enzyme activity at 10 to 20 equivalent using peptide substrate pre-incubated for 1 hr followed by dialysis and subsequent substrate addition measured up to 72 hrs relative to control; design: scale not given: the % may be the effect or the level left
# [5] = molecular target: T1, Cathepsin K (Homo sapiens) (UniProt P43235); assay: Inhibition of human Cathepsin K at 50 uM using Ac-LR-AFC as substrate preincubated for 10 to 15 mins followed by substrate addition and measured for 30 to 60 mins by fluorescence method relative to control
# T1 sequence (whole entry): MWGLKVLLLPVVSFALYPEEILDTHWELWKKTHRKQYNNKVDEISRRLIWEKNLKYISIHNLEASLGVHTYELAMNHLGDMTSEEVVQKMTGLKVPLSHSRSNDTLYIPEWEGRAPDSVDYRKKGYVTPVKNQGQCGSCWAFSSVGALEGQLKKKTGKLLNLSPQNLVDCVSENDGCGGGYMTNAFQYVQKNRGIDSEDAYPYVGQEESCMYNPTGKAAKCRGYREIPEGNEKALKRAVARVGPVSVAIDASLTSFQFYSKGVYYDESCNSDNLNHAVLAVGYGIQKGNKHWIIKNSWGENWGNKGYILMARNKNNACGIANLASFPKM
# [6] = molecular target: T2, Calpain-1 catalytic subunit (Homo sapiens) (UniProt P07384); assay: Inhibition of human Calpain1 at 50 uM using Ac-LLY-AFC as substrate preincubated for 5 mins followed by substrate addition and measured after 10 mins by fluorescence method relative to control
# T2 sequence (whole entry): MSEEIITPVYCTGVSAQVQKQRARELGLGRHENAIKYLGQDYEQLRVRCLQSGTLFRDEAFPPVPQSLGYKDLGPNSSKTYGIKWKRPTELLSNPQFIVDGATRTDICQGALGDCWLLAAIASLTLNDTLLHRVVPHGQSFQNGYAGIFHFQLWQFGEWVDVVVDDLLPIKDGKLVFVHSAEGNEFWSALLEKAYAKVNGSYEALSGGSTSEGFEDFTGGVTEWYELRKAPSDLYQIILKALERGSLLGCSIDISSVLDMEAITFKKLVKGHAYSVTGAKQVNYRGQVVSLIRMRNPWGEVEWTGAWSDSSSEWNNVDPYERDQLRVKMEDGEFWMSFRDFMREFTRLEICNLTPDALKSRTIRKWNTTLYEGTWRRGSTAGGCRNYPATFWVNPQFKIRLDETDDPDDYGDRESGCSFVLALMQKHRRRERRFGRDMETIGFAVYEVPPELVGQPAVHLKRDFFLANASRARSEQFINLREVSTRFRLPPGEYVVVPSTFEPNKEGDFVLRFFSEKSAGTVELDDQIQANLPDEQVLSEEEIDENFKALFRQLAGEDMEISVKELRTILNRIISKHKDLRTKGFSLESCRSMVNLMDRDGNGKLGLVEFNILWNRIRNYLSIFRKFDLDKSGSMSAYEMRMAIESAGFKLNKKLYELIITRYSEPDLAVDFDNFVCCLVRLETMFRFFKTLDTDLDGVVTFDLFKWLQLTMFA
# [7] = Reversible inhibition of Enterovirus 71 3C protease assessed as overall inhibition constant using NMA-IEALFQGPPK(DNP)FR as substrate pre-incubated for 30 mins followed by substrate addition and measured over 30 mins by fluorescence method; design: species or system Enterovirus A71
# Enterovirus A71 [8] = assay: Reversible inhibition of Enterovirus 71 3C protease assessed as recovery of enzyme activity at 10 to 20 equivalent using peptide substrate pre-incubated for 1 hr followed by dilution prior to substrate addition using ultra-filtered sample relative to control; design: scale not given: the % may be the effect or the level left
# Enterovirus A71 [9] = assay: Antiviral activity against pseudotyped FY Enterovirus A71 harboring luciferase reporter gene infected in HEK-293T cells in presence of glutathione by Bright-Glo Luciferase Assay; format: functional, organism-based
# Enterovirus A71 [10] = assay: Inhibition of Enterovirus 71 3C protease in presence of ethanolamine
# Enterovirus A71 [11] = assay: Antiviral activity against pseudotyped Enterovirus A71 infected in human muscular rhabdomyosarcoma cells treated prior to viral infection and measured after 24 hrs by luminescence method; format: functional, organism-based; settings: Enterovirus A
# [12] = molecular target: Chymotrypsinogen A (Bos taurus) (UniProt P00766); assay: Inhibition of bovine pancreas alpha-chymotrypsin at 50 uM after 30 mins using N-Succinyl-L-phenylalanine- p-nitroanilide measured for 30 mins
# Enterovirus A71 [13] = assay: Binding affinity to Enterovirus 71 3C protease assessed as enzyme-compound covalent adduct formation via Cys147 residue after 1 hr by HPLC-ESI/MS analysis
# Enterovirus A71 [14] = assay: Antiviral activity against pseudotyped FY Enterovirus A71 harboring luciferase reporter gene infected in HEK-293T cells in presence of lysine by Bright-Glo Luciferase Assay; format: functional, organism-based
# Enterovirus A71 [15] = assay: Binding affinity to Enterovirus 71 3C protease assessed as enzyme-compound covalent adduct formation via Cys147 residue by measuring ratio of peak intensity of covalently modified to unmodified protein at 10 to 20 equivalent after 1 hr by HPLC-ESI/MS analysis
# Procedure, shortened: (§1)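 Recombinant EV71 3C protease (40 µM) incubated with inhibitor at 30 °C in 50 mM Tris, 150 mM NaCl, 1 mM EDTA-2Na, pH 7.0. Free inhibitor and salts removed by three ultrafiltration washes with water (10 kDa cutoff). Analysis by HPLC-ESI-Orbitrap MS with 0.1% formic acid water/acetonitrile mobile phases. Spectra deconvoluted; modification given as adduct-to-unmodified protein peak intensity ratio (I_add/I_pro).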
# Enterovirus A71 [16] = assay: Binding affinity to Enterovirus 71 3C protease assessed as enzyme-compound covalent adduct formation via Cys147 residue by measuring ratio of peak intensity of covalently modified to unmodified protein at 10 equivalent after 30 mins by HPLC-ESI/MS analysis; procedure, shortened: as §1
# Enterovirus A71 [17] = assay: Irreversible covalent inhibition of Enterovirus 71 3C protease up to 80 uM using NMA-IEALFQGPPK(DNP)FR as substrate by fluorescence method; settings: TDE = time-dependent effect
# Enterovirus A71 [18] = assay: Irreversible covalent inhibition of Enterovirus 71 3C protease assessed as Kinact/Ki ratio using NMA-IEALFQGPPK(DNP)FR as substrate and measured for 1 to 1.5 hrs by fluorescence method
# Enterovirus A71 [19] = assay: Irreversible covalent inhibition of Enterovirus 71 3C protease assessed as steady-state velocity approaching zero up to 64 uM using NMA-IEALFQGPPK(DNP)FR as substrate by fluorescence method
# Enterovirus A71 [20] = assay: Irreversible covalent inhibition of Enterovirus 71 3C protease at 64 uM using NMA-IEALFQGPPK(DNP)FR as substrate and measured for 1 to 1.5 hrs by fluorescence method
# Enterovirus A71 [21] = assay: Binding affinity to Enterovirus 71 3C protease assessed as enzyme-compound covalent adduct formation via Cys147 residue by measuring ratio of peak intensity of covalently modified to unmodified protein at 20 equivalent after 1 hr by HPLC-ESI/MS analysis; procedure, shortened: as §1
# Enterovirus A71 [22] = assay: Slow-binding inhibition of Enterovirus 71 3C protease up to 3 uM using NMA-IEALFQGPPK(DNP)FR as substrate by fluorescence method
# RD = assay: Cytotoxicity against human RD cells at 100 uM after 24 hrs by WST-1 assay relative to control; format: cell-based
smiles,measurement,setting,value
COC(=O)/C(C#N)=C/[C@H](C[C@@H]1CCCNC1=O)NC(=O)[C@H](Cc1ccc(F)cc1)NC(=O)c1cc(C)on1,Activity,Enterovirus A71 [1],Active
same,inhibition,Enterovirus A71 [2],inactive
same,inhibition,Enterovirus A71 [3],Active
same,Activity,Enterovirus A71 [4],50%
same,inhibition,[5],< 50%
same,inhibition,[6],< 50%
same,Ki,[7],9.4 nM
same,Activity,Enterovirus A71 [8],65 to 85%
same,Activity,Enterovirus A71 [9],Active
same,inhibition,Enterovirus A71 [10],Active
same,EC50,Enterovirus A71 [11],53 nM
same,inhibition,[12],inactive
same,Activity,Enterovirus A71 [13],inactive
same,Activity,Enterovirus A71 [14],Active
Cc1cc(C(=O)N[C@@H](Cc2ccc(F)cc2)C(=O)N[C@@H](C[C@@H]2CCCNC2=O)C(O)C#N)no1 (stereo partly specified),inhibition,[5],Active
same,inhibition,[6],Active
Cc1cc(C(=O)N[C@@H](Cc2ccc(F)cc2)C(=O)N[C@H](C=O)C[C@@H]2CCCNC2=O)no1,inhibition,[5],Active
same,inhibition,[6],< 50%
Cc1cc(C(=O)N[C@@H](Cc2ccc(F)cc2)C(=O)N[C@H](/C=C(\C#N)C(=O)N(C)C)C[C@@H]2CCCNC2=O)no1,Activity,Enterovirus A71 [1],Active
same,inhibition,Enterovirus A71 [2],inactive
same,inhibition,Enterovirus A71 [3],Active
same,Ratio,Enterovirus A71 [15],1
same,Ki,[7],94 nM
same,Activity,Enterovirus A71 [9],Active
same,inhibition,Enterovirus A71 [10],Active
same,EC50,Enterovirus A71 [11],110 nM
same,Activity,Enterovirus A71 [14],Active
COC(=O)/C=C/[C@H](C[C@@H]1CCCNC1=O)NC(=O)[C@H](Cc1ccc(F)cc1)NC(=O)c1cc(C)on1,Ratio,Enterovirus A71 [16],> 100
same,inhibition,Enterovirus A71 [17],Tde
same,Ratio,Enterovirus A71 [18],34 M⁻¹ s⁻¹
same,inhibition,Enterovirus A71 [19],Active
same,inhibition,[5],< 50%
same,inhibition,[6],< 50%
same,Activity,Enterovirus A71 [8],inactive
same,EC50,Enterovirus A71 [11],18300 nM
same,inhibition,[12],inactive
Cc1cc(C(=O)N[C@@H](Cc2ccc(F)cc2)C(=O)N[C@H](/C=C/C#N)C[C@@H]2CCCNC2=O)no1,Ratio,Enterovirus A71 [16],> 100
same,inhibition,Enterovirus A71 [20],Active
same,EC50,Enterovirus A71 [11],37000 nM
same,Ratio,Enterovirus A71 [21],> 100
CCOC(=O)/C=C/[C@H](C[C@@H]1CCCNC1=O)NC(=O)[C@H](Cc1ccc(F)cc1)NC(=O)c1cc(C)on1,inhibition,Enterovirus A71 [17],Tde
same,Ratio,Enterovirus A71 [18],72 M⁻¹ s⁻¹
same,inhibition,Enterovirus A71 [19],Active
same,EC50,Enterovirus A71 [11],17000 nM
CNC(=O)/C=C/[C@H](C[C@@H]1CCCNC1=O)NC(=O)[C@H](Cc1ccc(F)cc1)NC(=O)c1cc(C)on1,Ratio,Enterovirus A71 [16],> 100
same,inhibition,Enterovirus A71 [17],Tde
same,Ratio,Enterovirus A71 [18],46 M⁻¹ s⁻¹
same,inhibition,Enterovirus A71 [19],Active
same,EC50,Enterovirus A71 [11],21000 nM
CCN(C(=O)OC(C)(C)C)C(=O)/C(C#N)=C/[C@H](C[C@@H]1CCCNC1=O)NC(=O)[C@H](Cc1ccc(F)cc1)NC(=O)c1cc(C)on1,Ki,[7],24 nM
same,inhibition,Enterovirus A71 [22],Active
same,EC50,Enterovirus A71 [11],67 nM
Cc1cc(C(=O)N[C@@H](Cc2ccc(F)cc2)C(=O)N[C@H](/C=C(\C#N)c2ccsc2)C[C@@H]2CCCNC2=O)no1,inhibition,[5],< 50%
same,inhibition,[6],< 50%
same,Ki,[7],516 nM
same,EC50,Enterovirus A71 [11],3100 nM
same,inhibition,[12],inactive
COC(=O)C(Cl)=C[C@H](C[C@@H]1CCCNC1=O)NC(=O)[C@H](Cc1ccc(F)cc1)NC(=O)c1cc(C)on1,Activity,RD,100%
same,inhibition,[5],< 50%
same,inhibition,[6],< 50%
same,Ki,[7],152 nM
same,EC50,Enterovirus A71 [11],670 nM
same,inhibition,[12],inactive
Cc1cc(C(=O)N[C@@H](Cc2ccc(F)cc2)C(=O)N[C@H](/C=C(\C#N)C(=O)N(C)C(=O)OC(C)(C)C)C[C@@H]2CCCNC2=O)no1,Activity,Enterovirus A71 [1],Active
same,inhibition,Enterovirus A71 [2],inactive
same,inhibition,Enterovirus A71 [3],Active
same,Activity,Enterovirus A71 [4],30%
same,Ratio,Enterovirus A71 [15],1.5
same,inhibition,[5],< 50%
same,inhibition,[6],< 50%
same,Ki,[7],9.3 nM
same,Activity,Enterovirus A71 [8],Active
same,Activity,Enterovirus A71 [9],Active
same,inhibition,Enterovirus A71 [10],Active
same,EC50,Enterovirus A71 [11],51 nM
same,inhibition,[12],inactive
same,Activity,Enterovirus A71 [14],Active
CNC(=O)/C(C#N)=C/[C@H](C[C@@H]1CCCNC1=O)NC(=O)[C@H](Cc1ccc(F)cc1)NC(=O)c1cc(C)on1,Activity,Enterovirus A71 [4],50%
same,Ratio,Enterovirus A71 [15],0.1
same,inhibition,[5],< 50%
same,inhibition,[6],< 50%
same,Ki,[7],304 nM
same,Activity,Enterovirus A71 [8],Active
same,EC50,Enterovirus A71 [11],400 nM
same,inhibition,[12],inactive
Cc1cc(C(=O)N[C@@H](Cc2ccc(F)cc2)C(=O)N[C@H](/C=C(\C#N)c2ccccn2)C[C@@H]2CCCNC2=O)no1,Activity,RD,100%
same,inhibition,[5],65%
same,inhibition,[6],< 50%
same,Ki,[7],119 nM
same,EC50,Enterovirus A71 [11],460 nM
same,inhibition,[12],inactive
